Reference: ChEMBL document CHEMBL2016495, “Design and synthesis of potent, isoxazole-containing renin inhibitors” (Bioorg Med Chem Lett, 2012)

Key:
Renin [1] = biological target: T1, Renin (Homo sapiens, UniProt P00797); assay: Inhibition of human recombinant renin using QXL520-Lys-His-Pro-Phe-His-Leu-Val-Ile-His-Lys-(5-FAM) as substrate pretreated for 10 mins measured after 1 hr by fluorescence analysis in presence of human plasma
T1 sequence (P00797 whole entry): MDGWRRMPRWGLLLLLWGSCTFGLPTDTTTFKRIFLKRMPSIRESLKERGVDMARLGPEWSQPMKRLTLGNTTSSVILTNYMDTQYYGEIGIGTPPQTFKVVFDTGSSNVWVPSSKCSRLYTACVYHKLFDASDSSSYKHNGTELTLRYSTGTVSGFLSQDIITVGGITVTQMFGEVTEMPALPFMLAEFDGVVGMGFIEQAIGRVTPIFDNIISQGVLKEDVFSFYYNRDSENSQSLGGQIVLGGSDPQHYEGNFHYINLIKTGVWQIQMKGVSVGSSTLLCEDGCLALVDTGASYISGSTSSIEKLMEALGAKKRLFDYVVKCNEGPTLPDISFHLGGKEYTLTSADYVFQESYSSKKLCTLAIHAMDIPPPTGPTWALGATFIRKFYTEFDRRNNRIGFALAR

CYP3A4 = CYP3A4 (Homo sapiens, UniProt P08684); assay: Inhibition of CYP3A4 assessed as time dependent inhibition of conversion of testosterone to 6-beta-hydroxy-testosterone at 10 uM; type: ADME; conditions: probe testosterone
Cytochrome P450 3A4 = Cytochrome P450 3A4 (Homo sapiens, UniProt P08684); assay: Reversible inhibition of CYP3A4-mediated conversion of testosterone to 6-beta-hydroxy-testosterone after 30 mins; type: ADME
[2] = biological target: Voltage-gated inwardly rectifying potassium channel KCNH2 (Homo sapiens, UniProt Q12809); assay: Binding affinity to human Erg
Renin [3] = biological target: T1, Renin; assay: Inhibition of human recombinant renin using DNP-Lys-His-Pro-Phe-His-Leu-Val-Ile-His-D,L-Amp as substrate after 3 hrs by fluorescence analysis
Outline: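 Recombinant human renin at 100 pM, with or without inhibitor, and 6 µM Q-FRET substrate in 50 mM MOPS, 100 mM NaCl, pH 7.4, 0.002% Tween. Incubated at 37 °C for 3 h. Fluorescence (ex 328 / em 388 nm) was read at 0 and 3 h.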

Rattus norvegicus [4] = assay: Antihypertensive activity in double transgenic rat assessed as duration of decrease in blood pressure at 3 mg/kg, po; type: functional
[5] = Clearance in Sprague-Dawley rat at 3 mg/kg, po and 0.5 mg/kg, iv; type: ADME, organism-based; conditions: in vivo
[6] = AUC in Sprague-Dawley rat at 3 mg/kg, po; type: ADME, organism-based; set-up: dose 3 mg/kg, route oral; conditions: plasma
Outline: (§1)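 Rats dosed orally at 3 mpk as a solution in 0.5% methyl cellulose.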

Rattus norvegicus [7] = assay: Antihypertensive activity in double transgenic rat assessed as decrease in blood pressure at 3 mg/kg, po; type: functional
[8] = Volume of distribution at steady state in Sprague-Dawley rat at 3 mg/kg, po and 0.5 mg/kg, iv; type: ADME, organism-based; conditions: in vivo, read-out: Vdss
[9] = Half life in Sprague-Dawley rat at 3 mg/kg, po and 0.5 mg/kg, iv; type: ADME, organism-based; conditions: in vivo
Outline: as §1

[10] = Oral bioavailability in Sprague-Dawley rat at 3 mg/kg; type: ADME, organism-based; conditions: in vivo
Outline: as §1

Sequence of Cytochrome P450 3A4 (P08684 whole entry): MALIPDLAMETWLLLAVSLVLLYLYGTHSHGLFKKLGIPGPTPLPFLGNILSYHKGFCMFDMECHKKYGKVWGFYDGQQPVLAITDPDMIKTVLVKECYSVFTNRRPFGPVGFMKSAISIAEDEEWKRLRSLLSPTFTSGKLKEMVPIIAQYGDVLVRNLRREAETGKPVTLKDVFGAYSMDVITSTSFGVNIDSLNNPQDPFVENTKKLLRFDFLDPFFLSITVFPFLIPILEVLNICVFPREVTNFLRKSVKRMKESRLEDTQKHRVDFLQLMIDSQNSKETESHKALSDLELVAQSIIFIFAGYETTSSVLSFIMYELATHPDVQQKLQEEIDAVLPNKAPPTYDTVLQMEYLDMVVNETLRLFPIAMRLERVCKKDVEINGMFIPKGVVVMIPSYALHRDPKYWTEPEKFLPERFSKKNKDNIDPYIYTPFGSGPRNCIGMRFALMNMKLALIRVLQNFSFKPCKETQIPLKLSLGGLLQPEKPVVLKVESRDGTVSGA
Sequence of CYP3A4 (P08684 whole entry): as above
Sequence of Voltage-gated inwardly rectifying potassium channel KCNH2 (Q12809 whole entry): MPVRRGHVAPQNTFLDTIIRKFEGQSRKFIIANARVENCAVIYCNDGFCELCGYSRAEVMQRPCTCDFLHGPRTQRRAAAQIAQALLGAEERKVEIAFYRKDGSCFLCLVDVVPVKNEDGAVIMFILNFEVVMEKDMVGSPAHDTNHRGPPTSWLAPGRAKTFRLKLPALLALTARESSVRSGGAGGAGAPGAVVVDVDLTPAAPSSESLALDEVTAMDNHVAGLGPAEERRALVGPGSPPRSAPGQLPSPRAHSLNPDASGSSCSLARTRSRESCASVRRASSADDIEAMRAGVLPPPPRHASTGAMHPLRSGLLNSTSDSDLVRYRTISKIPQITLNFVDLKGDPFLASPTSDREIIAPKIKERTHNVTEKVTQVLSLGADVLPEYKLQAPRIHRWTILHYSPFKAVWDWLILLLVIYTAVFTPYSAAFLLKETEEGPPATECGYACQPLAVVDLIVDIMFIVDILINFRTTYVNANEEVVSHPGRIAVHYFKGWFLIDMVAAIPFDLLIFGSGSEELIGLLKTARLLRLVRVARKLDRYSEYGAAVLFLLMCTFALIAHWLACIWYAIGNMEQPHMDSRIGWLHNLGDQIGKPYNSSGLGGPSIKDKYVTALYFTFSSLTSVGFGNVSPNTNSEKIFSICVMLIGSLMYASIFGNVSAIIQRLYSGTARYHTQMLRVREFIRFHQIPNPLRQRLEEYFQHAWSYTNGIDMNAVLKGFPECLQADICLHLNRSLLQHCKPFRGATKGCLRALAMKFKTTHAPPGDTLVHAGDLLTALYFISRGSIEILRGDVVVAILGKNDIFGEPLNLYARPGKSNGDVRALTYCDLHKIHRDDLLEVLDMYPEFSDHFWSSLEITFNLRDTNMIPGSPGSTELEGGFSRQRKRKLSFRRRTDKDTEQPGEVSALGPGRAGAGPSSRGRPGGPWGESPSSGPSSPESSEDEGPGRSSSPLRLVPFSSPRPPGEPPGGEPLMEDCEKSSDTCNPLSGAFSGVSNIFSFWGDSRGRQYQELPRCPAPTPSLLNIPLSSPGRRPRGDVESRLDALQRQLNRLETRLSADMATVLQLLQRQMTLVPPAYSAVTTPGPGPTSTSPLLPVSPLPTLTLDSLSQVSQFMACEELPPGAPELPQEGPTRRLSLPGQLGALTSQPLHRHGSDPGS

SMILES	inhibition at 10 µM (CYP3A4) [%]	IC50 (Cytochrome P450 3A4) [µM]	Ki [2] [µM]	IC50 (Renin [3]) [nM]	also measured
O[C@]1(c2ccc(F)c(F)c2)CCNC[C@@H]1c1cc(-c2c(Cl)cccc2Cl)on1	60	17	9.8		IC50 (Renin [1]): > 9.5 µM
CC(=O)NCCc1ccccc1-c1onc([C@H]2CNCC[C@@H]2c2ccc(F)c(F)c2)c1Br	75	13	19.5		
CC(=O)NCCc1ccccc1-c1onc([C@H]2CNCC[C@]2(O)c2ccc(F)c(F)c2)c1Cl	74	> 50		0.73	
Cc1cccc(-c2noc([C@H]3CNCC[C@]3(O)c3ccc(F)c(F)c3)c2Br)c1C	77	20	6		
CC(=O)NCCc1ccccc1-c1ccc([C@H]2CNCC[C@@H]2c2ccc(F)c(F)c2)c(Cl)c1		20			
O[C@]1(c2ccc(F)c(F)c2)CCNC[C@@H]1c1onc(-c2ccccc2Cl)c1Br	76	18		1.14	
CC(=O)NCCc1ccccc1-c1onc([C@H]2CNCC[C@]2(O)c2ccc(F)c(F)c2)c1C(C)O (stereo partly drawn)	48	> 50			
CC(=O)NCCc1ccccc1-c1onc([C@H]2CNCC[C@]2(O)c2ccc(F)c(F)c2)c1Br	68	33		0.27	Time (Rattus norvegicus [4]): 18 h; clearance [5]: 108 mL/min/kg; AUC [6]: 0.14 µM·h; Activity (Rattus norvegicus [7]): 44 mmHg; Vd [8]: 36 L/kg; half-life [9]: 5.7 h; bioavailability [10]: 16%
CC(=O)NCCc1ccccc1-c1onc([C@H]2CNCC[C@]2(O)c2ccc(F)c(F)c2)c1C(C)=O	32	8			
CC(=O)NCCc1cc(F)ccc1-c1onc([C@H]2CNCC[C@]2(O)c2ccc(F)c(F)c2)c1Br	78	45			IC50 (Renin [1]): 0.0007 µM
O[C@]1(c2ccc(F)c(F)c2)CCNC[C@@H]1c1cc(-c2ccc(F)cc2Br)no1	22	3	1.7		
CC(=O)NCCc1ccccc1-c1cc([C@H]2CNCC[C@]2(O)c2ccc(F)c(F)c2)no1	21	32		166	IC50 (Renin [1]): 0.331 µM
CC(=O)NCCc1ccccc1-c1noc([C@H]2CNCC[C@]2(O)c2ccc(F)c(F)c2)c1Br	74	45			
O[C@]1(c2ccc(F)c(F)c2)CCNC[C@@H]1c1cc(-c2ccc(F)cc2Cl)no1	36	7			IC50 (Renin [1]): > 9.5 µM
O[C@]1(c2ccc(F)c(F)c2)CCNC[C@@H]1c1cc(-c2c(Cl)cccc2Cl)no1	59	8	2.8		
CO[C@]1(c2ccc(F)c(F)c2)CCNC[C@@H]1c1noc(-c2ccccc2CCNC(C)=O)c1Br	60	28		0.17	
COC[C@H](C)COCc1ccc([C@@]2(O)CCNC[C@@H]2c2noc(-c3ccccc3CCNC(C)=O)c2Br)cc1	10	29	31.2	0.26	Time (Rattus norvegicus [4]): 8 h; IC50 (Renin [1]): 0.00067 µM; clearance [5]: 124 mL/min/kg; AUC [6]: 0.13 µM·h; Activity (Rattus norvegicus [7]): 27 mmHg; Vd [8]: 12 L/kg; half-life [9]: 1.4 h; bioavailability [10]: 18%
CC(=O)NCCc1ccccc1-c1onc([C@H]2CNCC[C@]2(C(N)=O)c2ccc(F)c(F)c2)c1Br			30	0.22	IC50 (Renin [1]): 0.0006 µM
O[C@]1(c2ccc(F)c(F)c2)CCNC[C@@H]1c1onc(-c2cccc(Cl)c2Cl)c1Br	60	19			
O[C@]1(c2ccc(F)c(F)c2)CCNC[C@@H]1c1onc(-c2c(Cl)cccc2Cl)c1Br	82	15	3.9		
O[C@]1(c2ccc(F)c(F)c2)CCNC[C@@H]1c1onc(-c2cccc3ccccc23)c1Br	67	> 50	4.2	0.06	
CC(=O)NCCc1ccccc1-c1onc([C@H]2CNCC[C@]2(OCC(O)CO)c2ccc(F)c(F)c2)c1Br (stereo partly drawn)	18	> 50	> 60		clearance [5]: 70 mL/min/kg; Vd [8]: 12 L/kg; half-life [9]: 1.9 h; bioavailability [10]: 0%
